Assay: Toxicity liver stage against HepG2, at 10uM
Assay type: cell-based
Parameters: test concentration 10 uM, cell line HepG2-A16-CD81EGFP
Settings: human, HepG2-A16-CD81EGFP cells; read-out: INHIBITION
Method in brief: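 Uninfected HepG2-A16-CD81EGFP cells, 3 × 10^3 per well, 1536-well, plated on prespotted compound at 10 μM final, parasite-free screening media added to match infected plates; puromycin 10 μM positive, DMSO 0.5% negative; run in parallel with 48 h PbLuc assay at 37 °C, 5% CO2; viability by CellTiter-Glo luminescence, normalized to controls.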

| Compound | cytotoxicity at 10 µM [%] |
| --- | --- |
| COCC1CN(C(=O)c2ccnnc2)Cc2c1cnn2C (centres undefined) | -3.09 |
| CN1C(=O)[C@@H]2CC[C@H]1CN(C(=O)Nc1cccc3ccccc13)C2 | -2.69 |
| Cc1cccc(NC2CCN(C(=O)Nc3ccc(F)cc3C)CC2)n1 | -11.7 |
| CCN(Cc1nc2c(cnn2C)c(=O)[nH]1)c1cccc(C)c1 | -7.09 |
| O=C1COC2(CCN(Cc3ccoc3)CC2)CN1c1ccsc1 | 3.09 |
| COCCN1C[C@H]2[C@@H](C1)N(Cc1cnn(C)c1)CC[C@H]2OC | 8.47 |
| CN1CCCC[C@@H]2[C@H]1[C@@H](c1ccccc1)CCN2C(=O)c1cnccn1 | -3.81 |
| CCCN1C(=O)C2(CCCCC2)NC1c1cn(C)c(=O)n(C)c1=O (centres undefined) | 4.45 |
| COc1ccc(CC(=O)N2CC[C@@H]3CN(C)S(=O)(=O)[C@@H]3CC2)cc1 | 4.33 |
| CCc1nc(C2CCCN2C(=O)c2cc3c(s2)CCC3)no1 (centres undefined) | -5.86 |
| Cc1cc(CN(C)Cc2ncc(-c3cccs3)o2)no1 | 11 |
| CC(C)(O)CN1CCN(C(=O)c2cc3ccccc3c(=O)[nH]2)CC1 | 1.52 |
| O=C1CC2(CCN(Cc3ccc(C(F)(F)F)nc3)CC2)CN1 | -6.33 |
| CN(C)c1ccc(C(=O)Nc2cn[nH]c2)cc1 | -0.279 |
| CCC1CN(Cc2nnc(C3CC3)o2)CCC(=O)N1Cc1ccccc1 (centres undefined) | 0.0723 |
| O=C(c1cc2ccccc2[nH]c1=O)N1CCC2(CCCNC2)C1 (centres undefined) | -4.66 |
| FC(F)(F)c1ccnc(N2CCCC(N3CCOCC3)C2)c1 (centres undefined) | -24.7 |
| COc1ccnc(N2C[C@H]3CC[C@@H](C2)N(CC2CC2)C3)n1 | -0.65 |
| CCn1c(C)cc(C(=O)Nc2ccccc2CN(C)C(C)=O)c1C | -1.03 |
| O=C(CC1CCC2(CC1)CCN(Cc1ccncc1)CC2)N1CCCC1 | 6.72 |
| COc1c(C2CCCN2C(=O)c2c(C)noc2C(C)C)c(C)nn1C (centres undefined) | 8.88 |
| COCCN1C(=O)CO[C@H]2CN(Cc3cccc(OC)c3F)C[C@@H]21 | -0.0572 |

| Compound | cytotoxicity at 10 µM [%] |
| --- | --- |
| CC(=O)c1ccc(C(=O)N2CCC(c3cc(O)nc(C)n3)CC2)s1 | 1.3 |
| COC[C@@]12CC[C@@H](N3CCOCC3)C[C@H]1CCN(c1nc(CO)cs1)C2 | -3.61 |
| O=C(Cc1ccccc1Cl)Nc1cnn(C2CCOC2)c1 (centres undefined) | 2.63 |
| COCCN1CCC(CNc2cnc3ccccc3n2)CC1 | -46.6 |
| CCOC(=O)c1cnn(C2CCN(C(=O)CC3CCCC3)CC2)c1N | 0.969 |
| COCCN1CCN(c2ccc3ccc(C(=O)NC4CC4)cn23)CC1 | -4.37 |
| CCC(Nc1nccc(C2CCCC2)n1)c1ccccn1 (centres undefined) | -126 |
| O=C(c1cc(C2CC2)[nH]n1)N1CCN(Cc2ccccc2)CC1 | -5.94 |
| CCN1CCC2(CCC1=O)CN(c1ccnc(SC)n1)CCN2C (centres undefined) | 17.7 |
| O=C(O)c1cnc(N2CCC(c3nccn3CC3CC3)CC2)c(Cl)c1 | -9.98 |
| Cc1ccoc1C1=NNC(=CN2CCn3c(C)nnc3C2)O1 | -16.4 |
| CCc1nc(NCCc2c(C)nn(CC)c2C)c2cnn(C)c2n1 | 9.33 |
| CN(C)[C@@H]1CCN(C(=O)NC2CCCC2)[C@H]1Cc1ccncc1 | 5.83 |
| COc1ccc(CC(=O)N2CCCC2Cn2cccn2)cc1F (centres undefined) | -0.587 |
| Cc1ccc(CN2CCOC3(COCCN(C(C)C)C3)C2)o1 (centres undefined) | -107 |
| O=C(c1cn(CC(=O)N2CCCCCC2)c2ccccc12)C1CC1 | 13.6 |
| CCc1cc(CNCc2ccccc2N(C)C2CCN(C)CC2)on1 | -11.7 |
| Cc1noc(CCCC(=O)NC(C)c2ccc(Cl)s2)n1 (centres undefined) | -9.48 |
| Cc1cc(S(=O)(=O)NC(=O)CCc2cncc(F)c2)c(C)s1 | -1.99 |
| CSc1ccc(C2CC(=O)Nc3c2c(=O)[nH]n3C(C)C)cc1 (centres undefined) | 6.71 |
| CC(C)(C)CC(=O)NCC(=O)Nc1ccn(CCCn2ccnc2)n1 | 10.6 |
| O=C(Cc1ccccn1)NCC1OCCc2cn(CC3CC3)nc21 (centres undefined) | 7.51 |

| Compound | cytotoxicity at 10 µM [%] |
| --- | --- |
| c1cc(-c2cscn2)cc(N2CCC(NCCc3cccs3)CC2)c1 | 8.65 |
| CC(c1cn2ccsc2n1)n1cc2[nH]cccc-2c1=O (centres undefined) | -1.97 |
| CS(=O)(=O)CCC(=O)Nc1cc(Cl)c(Cl)cn1 | 4.52 |
| Cc1ncsc1CN1CC[C@H]2OCC[C@@]2(C(=O)N2CCCC2)C1 | 7.63 |
| Cc1nsc(C(=O)NCCCc2ccccc2)n1 | -0.449 |
| CS(=O)(=O)N[C@@H]1CN(Cc2ccoc2)C[C@@H]2CCCO[C@@H]21 | 13.2 |
| c1ccc(Cn2cc(CNCC3CCCN3c3cccnn3)cn2)cc1 (centres undefined) | -4.03 |
| CN1C(=O)C(C)(C)COc2cc(NS(=O)(=O)Cc3ccccc3)ccc21 | -7.79 |
| Nc1ncc(C(=O)N2CCC3(CCCO3)CC2)c(-c2ccccc2)n1 | -156 |
| Cc1nc(-c2ccsc2)ccc1C(=O)NCCC(=O)N1CCCC1 | -9.57 |
| O=C(c1cc2c([nH]c1=O)CCC2)N1CCCC1c1ccccn1 (centres undefined) | -3.18 |
| N#Cc1cccnc1N1CCCN(C(=O)CCn2cccn2)CC1 | 2.81 |
| O=C(Cc1cnn(-c2ccccc2)n1)NC1CCOCC1 | -9.72 |
| CCC(CC)c1cc(C(=O)N2CCN(C(C#N)C(C)C)CC2)on1 (centres undefined) | 1.87 |
| CN(C)c1nc2sc(C(=O)N3CCN(C(=O)OC(C)(C)C)CC3)cc2s1 | 1.71 |
| Cc1nccn1CCCC(=O)N1CCN(c2cccnc2)CC1 | -4.98 |
| CN1CCCc2cc(CNC(=O)c3ccncc3)ccc21 | 7.03 |
| O=C(CCNc1ncccn1)Nc1ccc(Cn2cncn2)cc1 | 2.5 |
| COCCN(CC1CCCN(C2Cc3ccccc3C2)C1)C(=O)COC (centres undefined) | -5.98 |
| CC(C)c1cc(=O)[nH]c(-n2nc(C3CC3)cc2N)n1 | 33.9 |
| COc1ccc(N(c2ccc(C)cc2)c2ccc(C(=O)O)s2)cc1 | -3.75 |
| CCS(=O)(=O)N(C)c1ccc(C(=O)N2CCCC(C)C2)cc1 (centres undefined) | -15.4 |

| Compound | cytotoxicity at 10 µM [%] |
| --- | --- |
| Cc1cc2[nH]c(CN3CCOC(C(F)(F)F)C3)cc(=O)n2n1 (centres undefined) | -21.2 |
| FC(F)(F)CCc1ccnc(N2CCN(Cc3ccccn3)CC2)n1 | -27 |
| CC(C)(C)c1n[nH]c(C2CN(C(=O)Cn3ccccc3=O)CCO2)n1 (centres undefined) | -1.22 |
| O=C(CCc1ccncc1)NCCOc1ncc(Cl)cc1Cl | -2.56 |
| O=C(Cc1cccs1)NCC(=O)Nc1cn[nH]c1 | 5.68 |
| Cc1noc2nc(C3CCN(Cc4ccccn4)CC3)cc(C(F)F)c12 | -13 |
| CN(C)c1ncccc1C(=O)N1CCCC1Cn1cccn1 (centres undefined) | -2.83 |
| C=Cc1ccc(CSc2nc3c(c(=O)[nH]2)CN(CCC)CC3)cc1 | -4.68 |
| O=S(=O)(CCN1CCCC1Cn1cccn1)c1ccccc1 (centres undefined) | -11.9 |
| CN(C)C(=O)CC1CC2(CCN(Cc3ccsc3)CC2)c2ccccc21 (centres undefined) | 1.13 |
| CC(C)CSCCCNC(=O)C1CCOC1 (centres undefined) | -5.81 |
| CN(C)C(=O)C1CCc2nnc(C(C)(C)C)n21 (centres undefined) | 3.13 |
| Cc1nc(-c2nnc[nH]2)sc1C(=O)N(Cc1cccnc1)C1CC1 | -5.79 |
| CCC(C(=O)N(C)Cc1cc(C2CC2)[nH]n1)n1cccn1 (centres undefined) | -8.35 |
| CN1CC=C(c2noc(CCC(=O)N3CCc4ccccc43)n2)CC1 | 7.22 |
| COc1ccc(CC(=O)N2CCCCC2Cn2cccn2)cc1OC (centres undefined) | -12.4 |
| CCCNC(=O)C(C)N1CCC(C(=O)Nc2cnn(CC)c2)CC1 (centres undefined) | -5.36 |
| O=C(NCCN1CCOCC1)N1CCN(c2ccccc2)CC1 | 8.84 |
| O=C(NC1CCCc2c1[nH]c1ccc(F)cc21)c1n[nH]c2c1CCCC2 (centres undefined) | 46.4 |
| CN(CCc1ccccn1)C(=O)CCC1CCCN(S(C)(=O)=O)C1 (centres undefined) | 4.77 |
| Cc1nccn1CCCC(=O)N1CCCN(c2cccnn2)CC1 | -9.35 |
| COc1ccc(CN2C[C@H]3CN(C(=O)c4ccno4)CCN3C2=O)cc1 | -4.23 |

| Compound | cytotoxicity at 10 µM [%] |
| --- | --- |
| Cc1cnc(NC(=O)c2ccc(-n3ncc(C#N)c3N)cc2)s1 | 5.88 |
| Cc1ccc(S(=O)(=O)Nc2ccc(=O)n(C)c2)c(Br)c1 | 0.802 |
| Cc1ccc(S(=O)(=O)N2CCC(c3n[nH]cc3C(=O)N(C)C)CC2)cc1 | -1.73 |
| Cc1ccc(-c2nc(CCNC(=O)C3CC(=O)N(C)C3)cs2)cc1 (centres undefined) | -5.54 |
| CN(C)S(=O)(=O)N1CC[C@]2(C[C@@H](Oc3cccnc3)CO2)C1 | -76.3 |
| CC(C)NC(=O)[C@@H]1C[C@H](N)CN1C(=O)C1(c2ccc(Cl)cc2)CCC1 | 3.92 |
| C1CCN(Cc2nnn3c2CN(CC2CC2)CCC3)C1 | -139 |
| CNC(=O)CN(C)S(=O)(=O)c1c(Br)cc2[nH]c(=O)oc2c1Cl | 1.36 |
| COc1cccc(CN(C)C(=O)c2csc(-c3nnc[nH]3)n2)c1 | -14.4 |
| CCCNC(=O)NC(C)c1ccccn1 (centres undefined) | -8.26 |
| CCc1nn(C)c2[nH]nc(NC(=O)c3ccccc3COC)c12 | 6.16 |
| CCOCCN1Cc2ncn(C)c2C(COCC2CCOCC2)C1 (centres undefined) | -70.6 |
| CN(C)c1nc(N2CCCC2)nc2c1CCN(C(=O)c1ccoc1)CC2 | 14.9 |
| Cn1ccnc1CN1CCC2(CCC(=O)N2CCN2CCCC2)CC1 | -0.171 |
| COc1ccc2c(c1)OCC(CNC1CCc3ncnn3C1)=C2 (centres undefined) | 4.4 |
| CCc1cnc(CN(C)C2CCN(CC3CCN(C(C)=O)CC3)C2)o1 (centres undefined) | 4.84 |
| COCCN1CCN(Cc2ccncc2)[C@H]2CS(=O)(=O)C[C@H]21 | -10.2 |
| CC(C)c1cc(C(=O)NCCCN(C)C)nc(N2CCCC2)n1 | 8.49 |
| O=C(NC(CO)CO)c1coc(COc2cccc(F)c2)n1 | 12.5 |
| Cc1nc(C)n(CC2CN(Cc3cccnc3)CCO2)n1 (centres undefined) | -5.38 |
| CN(Cc1ccccc1)C(=O)CCNc1ncccc1C#N | 4.55 |

From ChEMBL document CHEMBL4513216, “Probing the Open Global Health Chemical Diversity Library for Multistage-Active Starting Points for Next-Generation Antimalarials” (ACS Infect Dis, 2020)
